Reference: paper PMC3911823 (The FEBS journal, 2011)
Where a chain is given by its changes, count along the chain named.

Columns and labels:
P450 2B4 H172A = target: T1, P450 2B4 H172A (Oryctolagus cuniculus, UniProt P00178, H172A); assay: Inhibition of 7-EFC O-deethylation by imidazole inhibitors; assay type: biochemical, rabbit (Oryctolagus cuniculus)
T1 sequence (P00178 with tags, fused parts or gaps H172A limits assumed): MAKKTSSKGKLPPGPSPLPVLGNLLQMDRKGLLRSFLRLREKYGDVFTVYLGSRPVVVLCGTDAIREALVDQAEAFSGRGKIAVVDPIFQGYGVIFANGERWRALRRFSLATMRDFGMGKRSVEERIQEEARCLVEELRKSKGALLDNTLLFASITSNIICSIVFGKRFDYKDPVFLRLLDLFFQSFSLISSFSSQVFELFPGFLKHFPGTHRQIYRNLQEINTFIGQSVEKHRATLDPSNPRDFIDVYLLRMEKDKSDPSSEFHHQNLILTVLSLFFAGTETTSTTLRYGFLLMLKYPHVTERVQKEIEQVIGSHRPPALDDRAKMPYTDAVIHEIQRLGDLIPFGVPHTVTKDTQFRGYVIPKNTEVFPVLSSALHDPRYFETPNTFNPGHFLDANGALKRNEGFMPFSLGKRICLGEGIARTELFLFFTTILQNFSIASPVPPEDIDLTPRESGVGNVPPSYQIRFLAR

P450 2B4 L437A = target: T2, P450 2B4 L437A (Oryctolagus cuniculus, UniProt P00178, L437A); assay: Spectral binding titration of imidazole ligands; parameters: species or system rabbit (Oryctolagus cuniculus); conditions: 2B4 L437A versus wild type
T2 sequence (P00178 with tags, fused parts or gaps L437A limits assumed): T1 sequence (P00178 with tags, fused parts or gaps H172A limits assumed) with A153H, L418A
Method in brief: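 Protein was the His-tagged 2B4dH construct (single mutants or wild type), expressed in TOPP3 cells and Ni-NTA purified. Spectra 350–700 nm recorded after serial 5 μl additions of 100 μM 4-CPI or bifonazole. Ks came from a tight-binding equation fit, and the 4-CPI/bifonazole Ks ratio was calculated.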

IC50 (P450 2B4 H172A): 310 nM
Ratio 4-CPI IC50/Bifonazole IC50 (P450 2B4 H172A; 2B4 H172A, 50 μM 7-EFC as substrate): 0.53
Ks (spectral dissociation constant) higher than wild type (P450 2B4 L437A): ~ 50 times
change in the ratio of 4-CPI Ks to bifonazole Ks (P450 2B4 L437A): greater than 9 fold
SMILES: Clc1ccc(-c2c[nH]cn2)cc1 [4-CPI, 4-(4-chlorophenyl)imidazole]
